# Beta cell apopt: beta cell apoptosis inhibition. protection from apoptosis, % (no concentration beside the values). AID 435005. INS-1E cytokine-induced death, ATP luminescence, 48 h; percent of positive-control rescue, neutral wells zero. actives 0.8% (n = 300,000);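 active = Every replicate reaches about 75%, or at least half do and their mean reaches it too, limit read from the data; inconclusive = At least half of replicates reach the limit but their mean does not; inactive = Under half of replicates reach the limit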;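 note: 0% = cytokine-treated negative control wells and 100% = positive control rescue; higher means more ATP so stronger rescue from cytokine killing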
# Calb FLC: C. albicans growth modulation with fluconazole. C. albicans CaCi-2 (fluconazole-resistant clinical isolate) + fluconazole, Alamar Blue growth, 48 h. growth inhibition, % (test concentration not listed). actives 0.57% (n = 300,000);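 active = growth inhibition above about 58% in most replicates, limit read from the data, passing the limit was not always enough; inconclusive = exactly half the replicates above a set limit; inactive = most replicates below a set limit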;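 note: all wells also contain fluconazole at 8 µg/ml as a sub-toxic cotreatment; 0% = median of DMSO wells and 100% = median of geldanamycin control wells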
# CSC inhib: cancer stem cell inhibition. cancer stem cell-like cells viability, luminescence. inhibition, % at 7.5 µM. actives 1.1% (n = 300,000); in the data active = inhibition above about 75%; inconclusive = no clear call, values can overlap the other calls; tested in HMLE shEcad cells
# Mdm2-MdmX inh: inhibitors of human Mdm2/MdmX interaction; SaOS-2 split-luciferase Mdm2/MdmX complementation, luminescence; inhibition, % at 8 µM; actives 3% (n = 330,000); AID 485346;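 active = inhibition of at least 50% at 8 µM in the primary screen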
# SKKanGAS inh: inhibitors of SKKanGAS S. pyogenes growth in kanamycin (SK-promoter or general growth effect); BacTiter-Glo, 6 h; actives 1.3% (n = 300,000); inhibition, % at 7.5 µM;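 active = mean replicate score, as percent of positive control median, at least 50; inconclusive = mean below 50 but one replicate at or above 50; inactive = mean and every replicate below 50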;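 note: strain carries kanamycin resistance gene driven by streptokinase promoter and grows in 40 µg/ml kanamycin; loss of luminescence reflects streptokinase promoter inhibition or plain growth inhibition; 0% = median of DMSO wells and 100% = positive control at its reference dose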
# T cruzi inh: T. cruzi replication inhibition; actives 1.4% (n = 300,000); inhibition, % (no concentration beside the values); T. cruzi beta-gal in NIH3T3, luminescence, 90 h; AID 1885;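 active = mean inhibition across valid replicates above about 55%, limit read from the data; inconclusive = mean below that limit but half or more replicates reach it; inactive = mean below it, under half of replicates reach it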;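 note: signal also drops with host cell toxicity which is not excluded here; 0% = plate median of DMSO wells and 100% = zero luminescence signal; higher percent means less beta-gal luminescence so fewer parasites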
#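 System: mouse NIH/3T3 fibroblasts infected with β-gal-expressing T. cruzi Tulahuen C4 / Input: NIH/3T3 cells, 5,000 per well / Buffer or medium: Low-serum DMEM with 2% FBS / Probe or stimulus: 5000 reporter trypomastigotes per well / Schedule: ≥90 h infection period, 3 h prior cell attachment / Measured by: GalScreen luminescence, 60 min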
# Mdm2-MdmX conf: human Mdm2/MdmX binding inhibition, confirmed; shares compounds with Mdm2-MdmX inh; luminescent assay; inhibition, % at 8 µM; actives 55% (n = 10,000); in the data active = inhibition above about 40%
# FLuc counter: inhibits full-length luciferase, flagging false Mdm2/MdmX hits; shares compounds with Mdm2-MdmX inh; SaOS-2 full-length luciferase counterscreen, luminescence; inhibition, % at 8 µM; actives 77% (n = 6,200); AID 504607;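 active = mean inhibition at 8 µM reaching about 37%, which flags the compound as non-specific, limit read from the data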;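 note: p53-null SaOS-2 cells with luciferase driven by a doxycycline-inducible promoter; compound on cells about two nights before reading with doxycycline added after day one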
# Active calls of the source: *; ? = inconclusive; / = no result shown. Hits are enriched below; roughly 5.7% of the tested compounds scored in any of these assays.
SMILES,Beta cell apopt,Calb FLC,CSC inhib,Mdm2-MdmX inh,SKKanGAS inh,T cruzi inh,Mdm2-MdmX conf,FLuc counter
COc1cccc(CNC(=O)CCC(=O)N2CCOCC2)c1,4,/,-10,8,/,/,/,/
Cc1cc(NC(=O)CSc2nc3cc(Cl)ccc3c(=O)n2C(C)C)no1,/,/,/,56*,/,/,20,/
Cc1cccc(CN2C(=O)/C(=C\c3ccc(C(=O)NCCCN4CCN(C)CC4)cc3)Oc3ccccc32)c1,22,5,105*,100*,11,36,56*,36*
COc1ccc2c(c1)-c1c(ssc1=S)C(C)(C)N2,-14,41,9,92*,-7,10,87*,55*
O=C(NC1=NCCS1)C1COc2ccccc2O1 (stereo not drawn),-20,-5,/,80*,3,9,81*,34
CCC1=NNc2cccc3c(OC)ccc1c23,-4,-5,/,62*,36,31,24,/
O=C(Nc1nc(-c2ccc(S(=O)(=O)N3CCCC3)cc2)cs1)c1cccs1,/,/,17,42,/,/,/,/
CC1CC(C)CN(S(=O)(=O)c2ccc(NC(=O)c3ccc(=O)[nH]c3)cc2)C1 (stereo not drawn),19,/,42,59*,/,/,51*,74*
CCC(=O)N/C(N)=N/c1nc(C)c2cc(OC)ccc2n1,-5,?,15,62*,-10,35,41*,61*
O=C1C=C(O)CC(c2ccc(Cl)c(Cl)c2)C1 (stereo not drawn),-6,?,-1,12,8,-3,/,/
Nc1cccc([N+](=O)[O-])c1,1,-11,22,13,10,-10,/,/
O=C(CSc1nc2ccccc2c(=O)n1CCCC(=O)N1CCCC1)NCc1ccco1,-5,-10,-7,18,6,9,/,/
COc1cc([N+](=O)[O-])ccc1NC(=O)CC1SC(=Nc2ccc(F)cc2)N(CCC2=CCCCC2)C1=O (stereo not drawn),110*,-22,?,77*,20,52,85*,65*
Nc1nc(SCC(=O)Nc2ccc(OCc3ccccc3)cc2)n[nH]1,-2,0,4,-12,1,-13,/,/
COc1ccccc1Nc1nc(N)nc(-c2oc3ccccc3c2C)n1,0,?,-16,15,-3,7,/,/
Cc1nc2ccccc2c(=O)n1-c1cccc(NC(=O)c2cccs2)c1,7,0,9,4,20,2,/,/
CC(C)Nc1nc(-c2ccncc2)nc(-c2ccccc2)c1C#N,-2,-1,5,0,-10,23,/,/
O=[N+]([O-])c1cccc(CP(=O)(c2ccccc2)c2ccccc2)c1,-3,/,-2,-4,/,/,/,/
COc1ccc2nc(N)sc2c1,-2,11,/,10,-8,-6,/,/
COCCN=C1Sc2nc3cc4c(cc3cc2CN1CC1CCCO1)OCO4 (stereo not drawn),-2,-13,-11,29,/,5,/,/
COc1ccc(Cl)cc1C(=O)O/N=C(\N)c1ccc(Cl)cc1,9,18,-7,71*,-1,-14,45*,81*
Cc1ccc(C2=NN(CCC#N)C(=O)CO2)cc1,-1,1,-12,20,-1,-8,/,/
CC(=O)Nc1ccc(NC(=S)NC(=O)c2oc3ccccc3c2C)cc1,-7,-7,2,62*,14,3,-1,/
CCc1ccc2nc(N(CCCN(C)C)C(=O)c3ccc(S(=O)(=O)N4CCc5ccccc5C4)cc3)sc2c1,30,-1,-1,99*,19,38,5,/
COc1ccc(NS(=O)(=O)c2ccc(-c3cnc(C4CC4)o3)cc2)cc1OC,93*,-1,62,57*,-4,-34,56*,47*
SMILES,Beta cell apopt,Calb FLC,CSC inhib,Mdm2-MdmX inh,SKKanGAS inh,T cruzi inh,Mdm2-MdmX conf,FLuc counter
O=[N+]([O-])c1ccc(S(=O)(=O)Nc2nnc(C(F)(F)F)s2)cc1,-9,-8,-7,7,12,6,/,/
O/N=C/c1ccc2cccc(O)c2n1,-4,0,5,11,12,-7,/,/
Cc1ccc(S(=O)(=O)NC2c3cccc4cccc(c34)C2Sc2ncccn2)cc1 (stereo not drawn),/,3,/,-11,19,38,/,/
COc1ccc(NC(=O)Nc2nnc(Cc3ccc(F)cc3)s2)cc1,-1,-1,26,35,-5,-24,/,/
CCCCC1CCC(C(=O)N(CC(C)C)c2c(N)n(Cc3ccccc3)c(=O)[nH]c2=O)CC1 (stereo not drawn),85*,/,91*,97*,-10,8,29,/
COc1ccc(-c2n[nH]c3c2CN(C(=O)c2ccc(OC)c(OC)c2)CC3)cc1,4,-7,41,58*,-5,-7,58*,55*
CC1(C)Oc2ccc3ccc(=O)oc3c2/C(=C/Nc2ccc(O)cc2)C1=O,-15,2,-1,55*,13,-70,25,/
COc1cc(-n2c(=O)c3ccccc3n(CC(=O)c3ccccc3)c2=O)cc(OC)c1OC,5,1,-14,83*,-18,-9,4,/
COc1cc(S(=O)(=O)Nc2ccccc2)ccc1N=Cc1c(C)[nH]n(-c2ccc(C)cc2)c1=O,17,-15,9,67*,28,7,21,/
NC[C@@H]1O[C@H](O[C@H]2[C@@H](O)[C@H](O[C@@H]3[C@@H](O)[C@H](N)C[C@H](N)[C@H]3O[C@H]3O[C@H](CO)[C@@H](O)[C@H](O)[C@H]3N)O[C@@H]2CO)[C@H](N)[C@@H](O)[C@@H]1O,-1,/,-13,-4,-3,-12,/,/
Cc1ccc2nc(N3CCN(C)CC3)c(C=O)c(=O)n2c1,-11,3,-5,-23,-2,-1,/,/
CC(C)CN(C(=O)COC(=O)/C=C/c1ccc(Cl)c(Cl)c1)c1c(N)n(Cc2ccccc2)c(=O)[nH]c1=O,/,/,/,92*,/,/,18,/
COc1ccc(OC)c(Nc2c3ccccc3nc3ccccc23)c1,22,17,?,73*,0,43,65*,60*
COc1cc(CNCCc2ccc(S(N)(=O)=O)cc2)ccc1OCc1ccc(Cl)cc1,23,0,29,54*,-3,66*,40*,69*
C/C(=N\Nc1cc(C)nc(-c2ccccc2O)n1)c1ccccc1,/,-3,-1,25,23,?,/,/
Cc1sc2ncn(CC(=O)NCCCC(=O)Nc3ccc(C(C)C)cc3)c(=O)c2c1C,10,0,17,82*,6,-3,43*,29
COc1ccc(CCNC(=O)c2cccnc2SC)cc1,4,-2,-3,18,/,/,/,/
